The results in this text go back to ChEMBL document CHEMBL1806375, “Synthesis, molecular modeling and bio-evaluation of cycloalkyl fused 2-aminopyrimidines as antitubercular and antidiabetic agents” (Bioorg Med Chem Lett, 2011).

In data set [1] the test system is Mycobacterium tuberculosis. In words: Antimycobacterial activity against Mycobacterium tuberculosis H37Rv after 30 days by agar microdilution method. The class given is functional. The procedure, abridged:
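Virulent M. tuberculosis H37Rv strain tested by agar microdilution. Isoniazid and ethambutol served as reference drugs. Read-out is the MIC.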

Data set [2] relates to Mycobacterium tuberculosis. In words: Antimycobacterial activity against Mycobacterium tuberculosis H37Rv infected in mouse bone marrow macrophages assessed as intracellular growth inhibition after 4 days. The class given is functional.
Data set [3] addresses T1, Glycogen phosphorylase, liver form (Rattus norvegicus) (UniProt P09811).
T1 sequence (whole entry): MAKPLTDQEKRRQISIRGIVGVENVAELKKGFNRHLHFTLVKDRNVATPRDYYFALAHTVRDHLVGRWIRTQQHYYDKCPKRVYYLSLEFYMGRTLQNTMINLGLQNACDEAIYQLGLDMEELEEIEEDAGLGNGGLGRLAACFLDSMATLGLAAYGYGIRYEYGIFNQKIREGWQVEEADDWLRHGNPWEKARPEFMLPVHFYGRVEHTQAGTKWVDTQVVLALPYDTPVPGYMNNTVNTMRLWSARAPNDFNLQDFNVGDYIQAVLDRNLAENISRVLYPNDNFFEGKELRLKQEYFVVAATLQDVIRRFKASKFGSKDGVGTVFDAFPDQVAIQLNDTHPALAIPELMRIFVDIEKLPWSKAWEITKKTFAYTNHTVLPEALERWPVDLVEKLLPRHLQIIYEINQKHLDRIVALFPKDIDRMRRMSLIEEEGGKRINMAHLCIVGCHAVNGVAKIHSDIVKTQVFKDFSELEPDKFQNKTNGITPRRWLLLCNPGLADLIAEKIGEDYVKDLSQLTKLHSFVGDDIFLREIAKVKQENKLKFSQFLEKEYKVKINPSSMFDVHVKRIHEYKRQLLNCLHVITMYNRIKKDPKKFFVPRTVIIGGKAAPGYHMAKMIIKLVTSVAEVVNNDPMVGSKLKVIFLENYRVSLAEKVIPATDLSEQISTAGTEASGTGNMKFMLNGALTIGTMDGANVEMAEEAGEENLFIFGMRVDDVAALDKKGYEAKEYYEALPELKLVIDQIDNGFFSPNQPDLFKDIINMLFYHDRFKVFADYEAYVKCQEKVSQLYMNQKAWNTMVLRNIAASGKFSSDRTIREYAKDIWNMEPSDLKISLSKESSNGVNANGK
Kind of data set: Inhibition of Wistar rat liver glycogen phosphorylase at 100 uM after 30 mins.

The species named for data set [4] is Rattus norvegicus. In words: Inhibition of albino rat intestine alpha-glucosidase using p-nitrophenyl-alpha-D-glucopyranoside as substrate at 100 uM.
Data set [5] has as its system Vero. In words: Cytotoxicity against african green monkey Vero cells at 10 times MIC of Mycobacterium tuberculosis H37Rv after 24 hrs by MTS assay. The class given is cell-based. To be noted: chlorocebus sabaeus.
A short description of data set [6]: Cytotoxicity against mouse bone marrow macrophages at 10 times MIC after 48 hrs by MTS assay. The class given is cell-based. As to conditions: macrophage. (In general: Formazan colour is commonly taken as a measure of viable cells.)
Data set [7] concerns Mycobacterium tuberculosis. Kind of data set: Antimycobacterial activity against Mycobacterium tuberculosis H37Rv infected in mouse bone marrow macrophages assessed as intracellular growth inhibition at 3.12 ug/ml after 4 days. It counts as functional. As to conditions: 96 h, read-out: GI.

Converted amounts (≈) assume the structure as drawn.

The term MIC denotes the lowest concentration that inhibits growth of the organism. What is called inhibition is the relative decrease from the control value, in per cent.

In data set [1], `NNC(=O)c1ccncc1` [ISONIAZID] came in with a minimal inhibitory concentration (MIC) of 0.75 mg/L (≈ 5.47 µM). Moreover, in data set [2], the “growth inhibition (GI)” value is “>=99%”.

Regarding `Nc1nc2c(c(-c3cccc4ccccc34)n1)CCC/C2=C\c1cccc2ccccc12`, the lowest concentration to inhibit growth in data set [1] (MIC) was 12.5 mg/L (≈ 30.2 µM). The inhibition worked out at 11.3% in data set [3] and 13.7% in data set [4].

Consider `COc1cc(/C=C2\CCCc3c2nc(N)nc3-c2cc(OC)c(OC)c(OC)c2)cc(OC)c1OC`, for which the MIC in data set [1] is more than 12.5 mg/L.

Consider `Nc1nc2c(c(-c3ccc(Cl)cc3)n1)CCCC/C2=C\c1ccc(Cl)cc1`, for which, in data set [1], the MIC is more than 12.5 mg/L. The inhibition in data set [4] stood at 11.4%.

`Nc1nc(Cc2ccco2)c2c(n1)/C(=C/Cc1ccco1)CCC2`: the MIC in data set [1] was more than 12.5 mg/L.

Consider `COc1cc(/C=C2\CCCCc3c2nc(N)nc3-c2cc(OC)c(OC)c(OC)c2)cc(OC)c1OC`, for which the minimal inhibitory concentration (MIC) in data set [1] is more than 12.5 mg/L.

In the case of `Nc1nc2c(c(-c3ccccc3)n1)CCCC/C2=C\c1ccccc1`, the MIC in data set [1] was more than 12.5 mg/L. In addition, the inhibition in data set [4] is -0.07%.

`COc1ccc(/C=C2\CCCc3c2nc(N)nc3-c2ccc(OC)cc2)cc1` gave an MIC in data set [1] of more than 12.5 mg/L. For the same molecule, in data set [3], the inhibition is -10%.

Take `Nc1nc2c(c(-c3ccc(F)cc3)n1)CCC/C2=C\c1ccc(F)cc1`: the MIC in data set [1] was found to be 12.5 mg/L (≈ 35.8 µM).

Consider `CC[C@@H](CO)NCCN[C@@H](CC)CO` [ETHAMBUTOL], for which the minimum inhibitory concentration (MIC) in data set [1] came to 3.25 mg/L (≈ 15.9 µM).

Molecule `COc1ccc(/C=C2\CCCc3c2nc(N)nc3-c2ccc(OC)c(OC)c2)cc1OC` yielded an MIC in data set [1] of more than 12.5 mg/L.

In data set [1], `Nc1nc2c(c(-c3ccc(OCc4ccccc4)cc3)n1)CCC/C2=C\c1ccc(OCc2ccccc2)cc1` registered a minimum inhibitory concentration (MIC) of more than 12.5 mg/L. For the same molecule, in data set [3], the inhibition is -0.87%.

`Nc1nc2c(c(-c3ccccc3)n1)CCC/C2=C\c1ccccc1` showed an MIC in data set [1] of 6.25 mg/L (≈ 19.9 µM). The inhibition in data set [3] was -6.1%.

In the case of `Nc1nc2c(c(-c3cccc4ccccc34)n1)CCCC/C2=C\c1cccc2ccccc12`, the MIC in data set [1] was more than 12.5 mg/L.

As to `Nc1nc2c(c(-c3ccc4ccccc4c3)n1)CCC/C2=C\c1ccc2ccccc2c1`, the minimal inhibitory concentration (MIC) in data set [1] is 6.25 mg/L (≈ 15.1 µM). For the same molecule, the values for the inhibition in data set [3] and in data set [4] were -5% and -6%, respectively.

As to `COc1ccc(/C=C2\CCCCc3c2nc(N)nc3-c2ccc(OC)cc2)cc1`, in data set [1], the MIC was more than 12.5 mg/L.

`COc1ccc(/C=C2\CCCCc3c2nc(N)nc3-c2ccc(OC)c(OC)c2)cc1OC` displayed a minimum inhibitory concentration (MIC) in data set [1] of 6.25 mg/L (≈ 14 µM). Further, the inhibition in data set [4] is -6.4%.

`Nc1nc2c(c(-c3ccc(Cl)cc3)n1)CCC/C2=C\c1ccc(Cl)cc1`: the minimal inhibitory concentration (MIC) in data set [1] is more than 12.5 mg/L.

In data set [1], `Nc1nc(Cc2ccco2)c2c(n1)/C(=C/Cc1ccco1)CCCC2` had a minimal inhibitory concentration (MIC) of more than 12.5 mg/L. For the same molecule, the results for the inhibition in data set [3] and in data set [4] were 34.3% and -4.87%, respectively.

Molecule `Nc1nc2c(c(-c3ccc4ccccc4c3)n1)CCCC/C2=C\c1ccc2ccccc2c1` registered an MIC in data set [1] of 3.12 mg/L (≈ 7.3 µM). Also, the Activity entry in data set [5] and in data set [6] was “Non-toxic” in each case. In addition, the inhibition of growth at 3.12 µg/mL in data set [7] turned out to be 58%.

On to `Nc1nc2c(c(-c3ccc(Br)cc3)n1)CCC/C2=C\c1ccc(Br)cc1`, for which inhibition of growth in data set [1] (MIC) required 12.5 mg/L (≈ 26.5 µM).

As to `Nc1nc2c(c(-c3ccc(Br)cc3)n1)CCCC/C2=C\c1ccc(Br)cc1`, the MIC in data set [1] was more than 12.5 mg/L. Besides, the inhibition in data set [4] was -5.86%.
